Activity calls are given as the source filed them. The calls are words filed in the database; no cut-off is given here.
Tests used:
[1] = target: T1, Metabotropic glutamate receptor 1 (Homo sapiens, UniProt Q13255); assay: Negative allosteric modulation of human mGlu1 receptor expressed in HEK293A TREx cells assessed as calcium flux after 45 mins; type: functional, cell-based, HEK293-A
Procedure, shortened: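 HEK293A TREx cells stably expressing human mGlu1 were induced overnight with 50 ng/mL tetracycline at 37 °C. Ten-point 1:3 compound series were added for 2.3 min, then an EC20 of glutamate, then an EC80 of glutamate 1.9 min later. Ca2+ flux was read for 1.7 min. Values are the average of n ≥ 3.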
Target sequence in this assay (Q13255 whole entry): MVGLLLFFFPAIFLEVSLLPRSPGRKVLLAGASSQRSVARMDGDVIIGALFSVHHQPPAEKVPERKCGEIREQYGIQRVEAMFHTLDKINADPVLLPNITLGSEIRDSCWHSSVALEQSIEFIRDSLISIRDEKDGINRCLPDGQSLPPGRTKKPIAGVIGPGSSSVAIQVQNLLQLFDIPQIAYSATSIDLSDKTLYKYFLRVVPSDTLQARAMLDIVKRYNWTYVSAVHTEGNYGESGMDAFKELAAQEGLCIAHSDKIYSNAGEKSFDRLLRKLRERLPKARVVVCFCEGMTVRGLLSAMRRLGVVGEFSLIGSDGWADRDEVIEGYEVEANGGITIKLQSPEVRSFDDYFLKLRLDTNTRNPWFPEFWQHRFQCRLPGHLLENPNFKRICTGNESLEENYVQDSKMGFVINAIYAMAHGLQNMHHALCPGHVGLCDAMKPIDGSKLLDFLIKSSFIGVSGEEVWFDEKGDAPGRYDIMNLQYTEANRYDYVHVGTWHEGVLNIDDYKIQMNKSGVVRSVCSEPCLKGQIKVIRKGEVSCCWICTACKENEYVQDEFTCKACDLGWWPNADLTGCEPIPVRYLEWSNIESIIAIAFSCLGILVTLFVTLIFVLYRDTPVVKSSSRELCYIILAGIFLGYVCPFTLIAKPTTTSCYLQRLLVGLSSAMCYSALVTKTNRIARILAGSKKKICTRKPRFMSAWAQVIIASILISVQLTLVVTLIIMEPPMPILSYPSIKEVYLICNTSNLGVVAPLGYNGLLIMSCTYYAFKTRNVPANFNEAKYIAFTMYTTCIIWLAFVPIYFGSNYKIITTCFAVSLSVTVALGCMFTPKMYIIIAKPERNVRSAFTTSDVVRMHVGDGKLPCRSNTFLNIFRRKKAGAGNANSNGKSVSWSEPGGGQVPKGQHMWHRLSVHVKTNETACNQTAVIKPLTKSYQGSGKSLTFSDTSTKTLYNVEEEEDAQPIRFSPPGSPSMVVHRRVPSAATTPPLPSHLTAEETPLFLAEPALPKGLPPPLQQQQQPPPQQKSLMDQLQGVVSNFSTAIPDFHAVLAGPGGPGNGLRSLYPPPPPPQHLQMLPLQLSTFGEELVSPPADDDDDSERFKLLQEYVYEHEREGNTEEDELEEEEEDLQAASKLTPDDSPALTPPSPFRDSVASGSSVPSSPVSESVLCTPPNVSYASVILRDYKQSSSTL

[2] = target: T1, Metabotropic glutamate receptor 1; assay: Negative allosteric modulation of human mGlu1 receptor expressed in HEK293A TREx cells assessed as calcium flux at 30 uM after 45 mins relative to glutamate; type: functional, cell-based; conditions: HEK293-A
Procedure, shortened: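 Tetracycline-induced HEK293A TREx cells expressing human mGlu1 were loaded with Fluo-4 for Ca2+ flux. Test compound was given at 30 μM. Response amplitude is expressed as a percentage of the maximal response to 100 μM glutamate, averaged over n ≥ 3.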
Target sequence in this assay (Q13255 19-1194 limits assumed): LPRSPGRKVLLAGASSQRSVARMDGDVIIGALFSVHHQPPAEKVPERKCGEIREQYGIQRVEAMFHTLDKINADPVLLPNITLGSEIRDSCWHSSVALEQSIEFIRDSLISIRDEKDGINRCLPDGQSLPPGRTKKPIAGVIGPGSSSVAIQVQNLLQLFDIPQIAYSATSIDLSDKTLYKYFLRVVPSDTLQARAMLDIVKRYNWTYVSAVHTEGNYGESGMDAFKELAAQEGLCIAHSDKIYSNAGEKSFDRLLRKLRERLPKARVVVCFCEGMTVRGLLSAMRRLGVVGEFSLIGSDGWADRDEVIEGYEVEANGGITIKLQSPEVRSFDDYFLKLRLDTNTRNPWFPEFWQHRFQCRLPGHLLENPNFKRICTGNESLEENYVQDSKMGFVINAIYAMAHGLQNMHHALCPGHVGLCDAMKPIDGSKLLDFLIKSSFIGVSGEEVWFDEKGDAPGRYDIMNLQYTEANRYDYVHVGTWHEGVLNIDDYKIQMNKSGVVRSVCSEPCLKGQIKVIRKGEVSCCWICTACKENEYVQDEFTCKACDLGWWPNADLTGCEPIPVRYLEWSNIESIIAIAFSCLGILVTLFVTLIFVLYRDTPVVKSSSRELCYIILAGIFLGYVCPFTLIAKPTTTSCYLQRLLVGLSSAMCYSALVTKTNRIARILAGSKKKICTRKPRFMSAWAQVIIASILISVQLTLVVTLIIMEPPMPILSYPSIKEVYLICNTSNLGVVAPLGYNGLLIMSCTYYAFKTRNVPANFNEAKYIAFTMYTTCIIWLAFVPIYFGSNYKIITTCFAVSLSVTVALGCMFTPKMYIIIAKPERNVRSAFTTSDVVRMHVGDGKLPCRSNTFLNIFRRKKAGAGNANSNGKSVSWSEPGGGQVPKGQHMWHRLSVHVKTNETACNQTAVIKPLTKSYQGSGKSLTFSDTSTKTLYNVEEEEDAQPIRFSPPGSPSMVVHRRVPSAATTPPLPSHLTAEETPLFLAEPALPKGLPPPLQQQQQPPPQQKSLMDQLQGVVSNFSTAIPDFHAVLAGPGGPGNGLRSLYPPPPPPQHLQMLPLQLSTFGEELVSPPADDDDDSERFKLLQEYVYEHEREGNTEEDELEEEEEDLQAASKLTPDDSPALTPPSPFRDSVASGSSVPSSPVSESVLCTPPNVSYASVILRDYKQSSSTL

Plasma = assay: Fraction unbound in rat plasma; type: ADME, cell-free
Procedure, shortened: (§1)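 Unbound fraction was determined by equilibrium dialysis against rat plasma or rat brain homogenate.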

[3] = target: Kappa-type opioid receptor (Homo sapiens) (UniProt P41145); assay: Binding affinity to human kappa opioid receptor by radioligand binding assay; conditions: concentration not given here
Procedure, shortened: (§2)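 Compound was screened at 10 μM in a commercial radioligand binding panel of 68 GPCRs, ion channels, kinases and transporters.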

Brain = assay: Fraction unbound in rat brain; type: ADME, tissue-based; procedure, shortened: as §1
Cytochrome P450 2C9 = Cytochrome P450 2C9 (Homo sapiens, UniProt P11712); assay: Inhibition of CYP2C9 in human liver microsomes in presence of NADPH; type: ADME, Microsome
Sequence of Cytochrome P450 2C9 (P11712 whole entry): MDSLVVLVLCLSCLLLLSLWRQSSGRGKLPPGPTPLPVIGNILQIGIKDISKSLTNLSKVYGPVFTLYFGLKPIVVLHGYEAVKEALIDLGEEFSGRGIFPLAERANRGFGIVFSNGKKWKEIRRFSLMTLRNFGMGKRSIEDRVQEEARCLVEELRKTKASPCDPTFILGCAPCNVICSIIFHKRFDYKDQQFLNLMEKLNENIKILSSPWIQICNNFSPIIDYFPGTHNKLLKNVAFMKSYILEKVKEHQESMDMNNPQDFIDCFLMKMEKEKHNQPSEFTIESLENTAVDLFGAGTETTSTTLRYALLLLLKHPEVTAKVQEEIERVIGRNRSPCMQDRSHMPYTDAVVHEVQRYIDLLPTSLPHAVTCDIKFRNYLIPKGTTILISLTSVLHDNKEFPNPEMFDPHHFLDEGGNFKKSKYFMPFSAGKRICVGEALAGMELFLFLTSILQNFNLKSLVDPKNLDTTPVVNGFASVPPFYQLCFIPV

[4] = target: Metabotropic glutamate receptor 4 (Homo sapiens) (UniProt Q14833); assay: Negative allosteric modulation of mGlu4 receptor (unknown origin) by cell based assay
Procedure, shortened: (§3)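 Selectivity against other mGlu subtypes was tested in cell-based functional assays with compound at 10 μM.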

[5] = target: Metabotropic glutamate receptor 2 (Homo sapiens) (UniProt Q14416); assay: Negative allosteric modulation of mGlu2 receptor (unknown origin) by cell based assay; procedure, shortened: as §3
Sequence of Metabotropic glutamate receptor 2 (Homo sapiens) (Q14416 19-872 limits assumed): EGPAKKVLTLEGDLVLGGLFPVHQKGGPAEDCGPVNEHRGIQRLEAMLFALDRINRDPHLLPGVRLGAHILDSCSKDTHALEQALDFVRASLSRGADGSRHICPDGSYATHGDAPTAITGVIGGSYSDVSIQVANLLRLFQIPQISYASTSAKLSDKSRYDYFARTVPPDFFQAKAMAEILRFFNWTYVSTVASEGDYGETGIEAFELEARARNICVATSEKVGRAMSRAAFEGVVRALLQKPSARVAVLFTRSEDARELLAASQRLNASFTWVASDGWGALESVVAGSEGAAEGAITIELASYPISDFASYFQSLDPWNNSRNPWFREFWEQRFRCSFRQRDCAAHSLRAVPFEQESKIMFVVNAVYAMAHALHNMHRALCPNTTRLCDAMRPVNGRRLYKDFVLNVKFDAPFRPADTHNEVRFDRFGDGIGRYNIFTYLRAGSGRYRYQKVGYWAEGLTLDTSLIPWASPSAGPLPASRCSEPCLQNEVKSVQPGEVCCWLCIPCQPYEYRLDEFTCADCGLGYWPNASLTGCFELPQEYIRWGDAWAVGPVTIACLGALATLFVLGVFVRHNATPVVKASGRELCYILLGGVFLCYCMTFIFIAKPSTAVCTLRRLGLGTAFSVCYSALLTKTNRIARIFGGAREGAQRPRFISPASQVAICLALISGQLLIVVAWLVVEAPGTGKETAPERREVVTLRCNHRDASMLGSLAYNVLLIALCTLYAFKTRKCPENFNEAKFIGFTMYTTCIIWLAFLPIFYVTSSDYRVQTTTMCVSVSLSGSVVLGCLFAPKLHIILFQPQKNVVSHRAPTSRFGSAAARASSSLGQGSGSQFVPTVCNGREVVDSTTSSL

Cytochrome P450 1A2 = target: T2, Cytochrome P450 1A2 (Homo sapiens, UniProt P05177); assay: Inhibition of CYP1A2 in human liver microsomes in presence of NADPH; type: ADME, Microsome
T2 sequence (P05177 whole entry): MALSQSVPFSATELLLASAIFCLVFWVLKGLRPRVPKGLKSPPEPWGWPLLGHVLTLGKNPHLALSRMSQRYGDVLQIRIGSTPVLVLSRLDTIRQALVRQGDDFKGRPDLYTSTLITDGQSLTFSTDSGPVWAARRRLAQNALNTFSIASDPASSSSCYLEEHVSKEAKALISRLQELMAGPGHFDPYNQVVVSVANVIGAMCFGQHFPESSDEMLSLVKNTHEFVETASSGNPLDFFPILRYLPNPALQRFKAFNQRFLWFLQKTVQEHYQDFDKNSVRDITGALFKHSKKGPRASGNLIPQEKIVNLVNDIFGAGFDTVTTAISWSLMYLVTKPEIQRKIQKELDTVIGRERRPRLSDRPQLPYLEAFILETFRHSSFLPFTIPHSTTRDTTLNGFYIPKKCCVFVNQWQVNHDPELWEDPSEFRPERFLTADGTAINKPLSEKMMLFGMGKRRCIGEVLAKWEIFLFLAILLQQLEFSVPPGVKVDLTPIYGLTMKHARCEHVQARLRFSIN

[6] = target: Metabotropic glutamate receptor 5 (Rattus norvegicus, UniProt P31424); assay: Negative allosteric modulation of mGlu5 receptor (unknown origin) by cell based assay
Cytochrome P450 2D6 = Cytochrome P450 2D6 (Homo sapiens, UniProt P10635); assay: Inhibition of CYP2D6 in human liver microsomes in presence of NADPH; type: ADME, Microsome
Sequence of Cytochrome P450 2D6 (P10635 whole entry): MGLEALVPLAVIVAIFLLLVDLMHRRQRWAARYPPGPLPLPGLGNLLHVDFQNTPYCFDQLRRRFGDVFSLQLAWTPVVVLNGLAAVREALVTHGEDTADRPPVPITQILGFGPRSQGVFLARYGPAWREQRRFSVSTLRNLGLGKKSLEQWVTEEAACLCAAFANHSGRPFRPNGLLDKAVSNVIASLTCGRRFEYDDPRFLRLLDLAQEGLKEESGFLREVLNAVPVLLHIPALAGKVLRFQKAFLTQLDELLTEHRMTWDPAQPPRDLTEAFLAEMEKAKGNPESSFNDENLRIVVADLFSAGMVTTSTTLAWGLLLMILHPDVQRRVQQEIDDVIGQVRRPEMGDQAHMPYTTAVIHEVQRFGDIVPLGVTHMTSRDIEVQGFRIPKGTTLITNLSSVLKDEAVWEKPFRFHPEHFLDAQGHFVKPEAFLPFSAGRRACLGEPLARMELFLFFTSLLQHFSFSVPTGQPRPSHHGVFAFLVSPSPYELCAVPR

[7] = target: Sigma non-opioid intracellular receptor 1 (Homo sapiens) (UniProt Q99720); assay: Binding affinity to human sigma1 receptor by radioligand binding assay; conditions: concentration not given here; procedure, shortened: as §2
Sequence of Sigma non-opioid intracellular receptor 1 (Homo sapiens) (Q99720 whole entry): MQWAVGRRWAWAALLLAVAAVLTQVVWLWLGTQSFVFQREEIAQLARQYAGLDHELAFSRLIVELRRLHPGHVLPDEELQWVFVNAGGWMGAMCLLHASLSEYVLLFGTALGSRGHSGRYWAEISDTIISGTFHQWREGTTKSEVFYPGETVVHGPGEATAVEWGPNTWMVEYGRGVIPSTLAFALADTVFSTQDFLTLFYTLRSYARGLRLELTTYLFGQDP

[8] = target: Metabotropic glutamate receptor 3 (Homo sapiens) (UniProt Q14832); assay: Negative allosteric modulation of mGlu3 receptor (unknown origin) by cell based assay; procedure, shortened: as §3
[9] = target: T3, 5-hydroxytryptamine receptor 3A (Homo sapiens) (UniProt P46098); assay: Binding affinity to human 5HT3 receptor by radioligand binding assay; conditions: concentration not given here; procedure, shortened: as §2
T3 sequence (whole entry): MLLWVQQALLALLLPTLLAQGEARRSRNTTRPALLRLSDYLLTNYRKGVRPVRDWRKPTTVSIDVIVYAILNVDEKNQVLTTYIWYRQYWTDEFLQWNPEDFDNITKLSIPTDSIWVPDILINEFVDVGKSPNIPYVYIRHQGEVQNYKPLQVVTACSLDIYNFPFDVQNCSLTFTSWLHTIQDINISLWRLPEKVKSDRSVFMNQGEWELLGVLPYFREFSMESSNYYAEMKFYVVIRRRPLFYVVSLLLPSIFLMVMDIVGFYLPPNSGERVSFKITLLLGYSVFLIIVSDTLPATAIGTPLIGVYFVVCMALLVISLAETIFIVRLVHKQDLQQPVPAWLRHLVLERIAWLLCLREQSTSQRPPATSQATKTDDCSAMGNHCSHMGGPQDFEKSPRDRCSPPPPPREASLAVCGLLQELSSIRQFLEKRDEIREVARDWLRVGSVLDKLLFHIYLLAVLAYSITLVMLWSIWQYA

[10] = target: Metabotropic glutamate receptor 5 (Rattus norvegicus) (UniProt P31424); assay: Negative allosteric modulation of rat mGlu5 receptor at 30 uM relative to glutamate
Cytochrome P450 3A4 = Cytochrome P450 3A4 (Homo sapiens, UniProt P08684); assay: Inhibition of CYP3A4 in human liver microsomes in presence of NADPH; type: ADME, Microsome
Sequence of Cytochrome P450 3A4 (P08684 whole entry): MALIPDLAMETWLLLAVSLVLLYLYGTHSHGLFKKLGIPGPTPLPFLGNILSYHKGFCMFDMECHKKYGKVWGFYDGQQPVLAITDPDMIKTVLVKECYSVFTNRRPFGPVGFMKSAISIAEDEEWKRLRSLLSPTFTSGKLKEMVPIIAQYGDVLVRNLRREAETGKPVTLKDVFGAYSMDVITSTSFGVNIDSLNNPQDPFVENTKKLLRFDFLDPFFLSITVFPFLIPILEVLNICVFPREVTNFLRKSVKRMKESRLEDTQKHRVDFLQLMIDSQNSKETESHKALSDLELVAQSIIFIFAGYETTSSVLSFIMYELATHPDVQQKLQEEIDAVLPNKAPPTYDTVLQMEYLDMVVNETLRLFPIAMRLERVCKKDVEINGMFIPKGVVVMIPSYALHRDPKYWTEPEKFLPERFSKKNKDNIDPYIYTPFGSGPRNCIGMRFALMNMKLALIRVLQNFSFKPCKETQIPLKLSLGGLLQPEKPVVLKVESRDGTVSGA

Rattus norvegicus = organism: Rattus norvegicus; assay: Binding affinity to rat sodium channel site 2 by radioligand binding assay; conditions: concentration not given here; procedure, shortened: as §2
[11] = target: Metabotropic glutamate receptor 8 (Homo sapiens) (UniProt O00222); assay: Negative allosteric modulation of mGlu8 receptor (unknown origin) by cell based assay; procedure, shortened: as §3
[12] = target: Metabotropic glutamate receptor 6 (Homo sapiens) (UniProt O15303); assay: Negative allosteric modulation of mGlu6 receptor (unknown origin) by cell based assay; procedure, shortened: as §3
[13] = target: T1, Metabotropic glutamate receptor 1; assay: Negative allosteric modulation of human mGlu1 receptor up to 30 uM
Target sequence in this assay (Q13255 whole entry, looked up): as the sequence (Q13255 whole entry) above

Structure (SMILES)	IC50 [1] [µM]	%max [2] [%]	also measured
C[C@H]1CC[C@H](C(=O)N2C[C@H]3CN(c4ccccn4)C[C@H]3C2)CC1	> 10	37.9	
N#Cc1cnccc1N1C[C@H]2CN(C(=O)C34CC5CC(CC(C5)C3)C4)C[C@H]2C1	> 10	36.8	
O=C(N1C[C@@H]2CN(c3ncccn3)C[C@@H]2C1)C12CC3CC(CC(C3)C1)C2	> 10	10.3	
O=C(CC12CC3CC(CC(C3)C1)C2)N1C[C@@H]2CN(c3ccccn3)C[C@@H]2C1		0	
O=C(N1C[C@@H]2CN(c3cnccn3)C[C@@H]2C1)C12CC3CC(CC(C3)C1)C2	0.669	-1.1	Fu (Plasma): 10.3%
O=C(N1C[C@@H]2CN(c3ccncn3)C[C@@H]2C1)C12CC3CC(CC(C3)C1)C2	> 10	25.5	
N#Cc1ccccc1N1C[C@H]2CN(C(=O)C34CC5CC(CC(C5)C3)C4)C[C@H]2C1	0.185	6.9	Fu (Plasma): 1.4%
O=C(N1C[C@@H]2CN(c3ccccn3)C[C@@H]2C1)C12CC3CC(CC(C3)C1)C2	0.085	2.2	inhibition [3]: 60%; Fu (Brain): 2.3%; IC50 (Cytochrome P450 2C9): > 30 µM; Activity [4]: inactive; Activity [5]: inactive; IC50 (Cytochrome P450 1A2): > 30 µM; Fu (Plasma): 2.9%; IC50 [6]: 3.36 µM; IC50 (Cytochrome P450 2D6): 24.3 µM; inhibition [7]: 95%; Activity [8]: inactive; inhibition [9]: 90%; %max [10]: 1.1%; IC50 (Cytochrome P450 3A4): 6.2 µM; inhibition (Rattus norvegicus): 52%
O=C(N1CC2CCCC(C2)C1)N1C[C@@H]2CN(c3ccccn3)C[C@@H]2C1	1.91	-1.5	
O=C(N1CCCCCCC1)N1C[C@@H]2CN(c3ccccn3)C[C@@H]2C1	> 10	23.2	
N#Cc1ncccc1N1C[C@H]2CN(C(=O)C34CC5CC(CC(C5)C3)C4)C[C@H]2C1	0.553	1.3	Fu (Plasma): 4.5%
O=C(N1C[C@@H]2CN(c3nccs3)C[C@@H]2C1)C12CC3CC(CC(C3)C1)C2	> 10	56.6	
CC(C)(C)C(=O)N1C[C@@H]2CN(c3ccccn3)C[C@@H]2C1	> 30		
CC1(C(=O)N2C[C@@H]3CN(c4ccccn4)C[C@@H]3C2)CCCCC1	5.14	9.3	
O=C(N1C[C@@H]2CN(c3ccccn3)C[C@@H]2C1)C12C3C4C5C3C1C5C42 (stereo partly drawn)	> 10	58.7	
O=C(N1CCC2(CCCCC2)CC1)N1C[C@@H]2CN(c3ccccn3)C[C@@H]2C1	0.364	1.5	Fu (Plasma): 1.5%

Structure (SMILES)	IC50 [1] [µM]	%max [2] [%]	also measured
O=C(C1CCCCC1)N1C[C@@H]2CN(c3ccccn3)C[C@@H]2C1	> 10	57.7	
O=C(N1C[C@@H]2CN(c3cccc(F)n3)C[C@@H]2C1)C12CC3CC(CC(C3)C1)C2	0.093	2.3	Fu (Plasma): 1.2%
O=C(N1C[C@@H]2CN(c3ccc(F)cn3)C[C@@H]2C1)C12CC3CC(CC(C3)C1)C2	0.478	2.2	Fu (Plasma): 1.5%
O=C(N1CCC2(CCCC2)CC1)N1C[C@@H]2CN(c3ccccn3)C[C@@H]2C1	0.769	0.7	
N#Cc1ccncc1N1C[C@H]2CN(C(=O)C34CC5CC(CC(C5)C3)C4)C[C@H]2C1	0.833	0.1	
CC(C)(C)[C@H]1CC[C@H](C(=O)N2C[C@H]3CN(c4ccccn4)C[C@H]3C2)CC1	> 10	29.2	
O=C(C1CCCCCC1)N1C[C@@H]2CN(c3ccccn3)C[C@@H]2C1	> 10	36.5	
O=C(CC1CCCCC1)N1C[C@@H]2CN(c3ccccn3)C[C@@H]2C1	> 10	47.6	
O=C(N1C[C@@H]2CN(c3ncccc3F)C[C@@H]2C1)C12CC3CC(CC(C3)C1)C2	1	2.1	
CC1(C)[C@@H]2CN(C(=O)N3C[C@@H]4CN(c5ccccn5)C[C@@H]4C3)C[C@@H]21	11.9	-7.5	
N#Cc1cccnc1N1C[C@H]2CN(C(=O)C34CC5CC(CC(C5)C3)C4)C[C@H]2C1		12.2	
O=C(N1C[C@@H]2CN(c3ccccn3)C[C@@H]2C1)N1CCC2(CCCC2)C1	0.297	-0.1	Fu (Brain): 5.1%; IC50 (Cytochrome P450 2C9): > 30 µM; Activity [4]: inactive; Activity [11]: Active; Activity [5]: inactive; IC50 (Cytochrome P450 1A2): > 30 µM; Fu (Plasma): 9%; IC50 [6]: > 10 µM; IC50 (Cytochrome P450 2D6): > 30 µM; Activity [8]: inactive; IC50 (Cytochrome P450 3A4): > 30 µM; Activity [12]: Active
O=C(N1CC2CCC(C2)C1)N1C[C@@H]2CN(c3ccccn3)C[C@@H]2C1		-5.8	
C[C@@H]1CN(c2cccnc2C#N)CCN1C(=O)C12CC3CC(CC(C3)C1)C2			IC50 (Cytochrome P450 2C9): > 30 µM; IC50 (Cytochrome P450 1A2): > 30 µM; IC50 (Cytochrome P450 2D6): 12.4 µM; IC50 (Cytochrome P450 3A4): 7 µM
CC(C)(C)CC(=O)N1C[C@@H]2CN(c3ccccn3)C[C@@H]2C1	> 30		Activity [13]: inactive

Source: ChEMBL document CHEMBL2417457, “Octahydropyrrolo[3,4-c]pyrrole negative allosteric modulators of mGlu1” (Bioorg Med Chem Lett, 2013)
